Assay results published in ChEMBL document CHEMBL5137016, “Turning Nonselective Inhibitors of Type I Protein Arginine Methyltransferases into Potent and Selective Inhibitors of Protein Arginine Methyltransferase 4 through a Deconstruction-Reconstruction and Fragment-Growing Approach” (J Med Chem, 2022).
pIC50: −log10 of the molar value. Active and inactive are the calls of the source. The calls are words filed in the database; no cut-off is given here.

How the values were obtained:
[1] = Apparent permeability of the compound in phosphate buffer at pH 7.4 measured after 24 hrs by PAMPA assay; assay type: ADME; conditions: pH 7.4, 24 h
[2] = test system: MCF7; experiment: Antiproliferative activity against human MCF7 cells assessed as reduction in cell viability at 50 uM incubated up to 8 days by cell titer-glo assay; assay type: functional, cell-based; conditions: time <= 8.0 day
Method in brief: (§1)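 MCF7 seeded at 1000 cells/well in 96-well plates; proliferation read at days 0, 2, 4, 6 and 8 with medium changed at day 4; viability measured by CellTiter-Glo luminescence.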

[3] = test system: HEK-293T; experiment: Cytotoxicity against human HEK293T cells assessed as cell viability at 10 to 100 uM incubated for 24 to 72 hrs by MTT assay; assay type: toxicity, cell-based; conditions: dose lower 10 µM, time lower 24 hrs, dose upper 100 µM, time upper 72 hrs
Method in brief: (§2)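 HEK293T cells grown in DMEM with 10% FBS, penicillin/streptomycin and 2 mM glutamine at 37 °C, 5% CO2; seeded at 5 × 10^4 cells/mL, exposed 24 or 72 h to 10, 50 or 100 μM in 0.2% DMSO; MTT formazan dissolved in DMSO, read at 550 nm minus 620 nm; quadruplicate; percent of 0.2% DMSO control.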

[4] = Cytotoxicity against human HEK293T cells assessed as cell viability at 10 to 100 uM measured after 72 hrs by MTT assay; assay type: toxicity, cell-based, HEK-293T; conditions: dose 10-100 µM, read-out: Activity; method in brief: as §2
[5] = biological target: T1, Histone-arginine methyltransferase CARM1 (Homo sapiens) (UniProt Q86X55); experiment: Binding affinity to full length recombinant PRMT4 (unknown origin) assessed as binding constant (Kon) by surface plasmon resonance analysis
T1 sequence (whole entry): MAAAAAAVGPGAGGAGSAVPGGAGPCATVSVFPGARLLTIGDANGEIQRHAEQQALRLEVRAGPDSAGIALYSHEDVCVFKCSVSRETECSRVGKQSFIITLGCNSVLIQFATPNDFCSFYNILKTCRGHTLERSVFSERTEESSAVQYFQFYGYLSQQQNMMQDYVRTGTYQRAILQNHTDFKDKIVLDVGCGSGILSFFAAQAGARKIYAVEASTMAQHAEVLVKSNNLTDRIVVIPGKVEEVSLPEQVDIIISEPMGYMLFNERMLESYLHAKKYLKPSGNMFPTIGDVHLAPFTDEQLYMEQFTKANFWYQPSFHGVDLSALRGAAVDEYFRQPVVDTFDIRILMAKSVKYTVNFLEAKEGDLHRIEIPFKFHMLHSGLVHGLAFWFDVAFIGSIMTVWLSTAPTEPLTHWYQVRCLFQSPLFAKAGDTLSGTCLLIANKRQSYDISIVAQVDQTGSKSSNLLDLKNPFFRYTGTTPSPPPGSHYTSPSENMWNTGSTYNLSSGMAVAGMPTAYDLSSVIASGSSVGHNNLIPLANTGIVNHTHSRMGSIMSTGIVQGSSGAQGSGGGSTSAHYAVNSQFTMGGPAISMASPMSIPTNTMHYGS
Method in brief: (§3)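 Full-length recombinant PRMT4 was amine-coupled to a CM5 chip at 50 μg/mL in 10 mM acetate pH 4.5, to 4.6 kRU, with an empty reference cell. The running buffer was PBS pH 7.4 with 0.05% Tween-20 and 2% DMSO. Compounds ran as 12 serial dilutions from 640 to 10 nM at 25 °C and 30 μL/min, with 90 s association and 90 s dissociation. Data were solvent-corrected and double-referenced, and KD was taken as koff/kon.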

[6] = species on record: Homo sapiens; experiment: Selectivity index, ratio of IC50 for inhibition of human full length recombinant GST-tagged PRMT6 (2 to 375 residues) using GST-GAR as substrate to IC50 for inhibition of human full length recombinant GST-tagged PRMT4 (2 to 608 residues) using histone H3 as substrate
Method in brief: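 Radioisotope filter-binding assay: PRMT6 used 5 μM GST-GAR and PRMT4 used 5 μM histone H3, in pH 8.5 Tris buffer with 1% DMSO. Compound was preincubated 20 min at room temperature, then 1 μM 3H-SAM was added for 60 min at 30 °C, with scintillation read-out. […] Index = IC50(PRMT6)/IC50(PRMT4), rounded to integer.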

[7] = test system: MCF7; experiment: Antiproliferative activity against human MCF7 cells assessed as reduction in cell viability at 10 uM incubated up to 8 days by cell titer-glo assay; assay type: functional, cell-based; conditions: time <= 8.0 day; method in brief: as §1
[8] = Toxicity in human HEK293T cells assessed as cell death at >10 uM measured after 24 hrs; conditions: hek-293t
[9] = biological target: T1, Histone-arginine methyltransferase CARM1 (Homo sapiens); experiment: Binding affinity to full length recombinant PRMT4 (unknown origin) assessed as binding constant (Koff) by surface plasmon resonance analysis; method in brief: as §3
[10] = biological target: T1, Histone-arginine methyltransferase CARM1 (Homo sapiens); experiment: Binding affinity to full length recombinant PRMT4 (unknown origin) assessed as in vitro residence time by surface plasmon resonance analysis; method in brief: as §3
[11] = biological target: T2, Histone-arginine methyltransferase CARM1 (Homo sapiens, UniProt Q86X55); experiment: Inhibition of PRMT4 (unknown origin)
T2 sequence (Q86X55 whole entry): T1 sequence (whole entry)

Structure (SMILES) | permeability [1] | K [5] | Activity [3] | viability at 72 h, up to 100 µM [4] [%] | further results
CNCCN1CCC(c2cc(CN(C)C(=O)c3cccc(Oc4ccccc4)c3)ccn2)CC1 | – | – | – | – | Activity [7]: Active; Activity [8]: Toxic
C[S+](CCC(N)C(=O)O)C[C@H]1O[C@@H](n2cnc3c(N)ncnc32)[C@H](O)[C@@H]1O (single isomer, unassigned) | – | 2.9 10^5/Ms | – | – | K [9]: 0.003 s⁻¹; TIME [10]: 0.0926 h
COc1ccc(CCNC(=O)[C@@H](N)CC[C@H](CNCc2ccccc2)C[C@H]2O[C@@H](n3cnc4c(N)ncnc43)[C@H](O)[C@@H]2O)cc1 | – | – | – | – | pIC50 [11]: 5.72

The next lines start with results.

permeability [1] | K [5] | Structure (SMILES) | Activity [3] | viability at 72 h, up to 100 µM [4] [%] | further results
Impermeable | – | COC(=O)c1cc(O)c2cc(NC(=O)NCCCCNC(=N)NC/C=C/[C@H]3O[C@@H](n4cnc5c(N)ncnc54)[C@H](O)[C@@H]3O)ccc2c1 | Non-Toxic | 80 | Activity [2]: Active
– | 3.49 10^4/Ms | COC(=O)c1cc(O)c2cc(NC(=O)NCCCCCNC(=N)NC[C@H]3O[C@@H](n4cnc5c(N)ncnc54)[C@H](O)[C@@H]3O)ccc2c1 | – | – | Selectivity Index [6]: > 238
Impermeable | 2.7 10^6/Ms | COC(=O)c1cc(O)c2cc(NC(=O)NCCCCNC(=N)NCC[C@H]3O[C@@H](n4cnc5c(N)ncnc54)[C@H](O)[C@@H]3O)ccc2c1 | Non-Toxic | 80 | –
– | 2.58 10^4/Ms | COC(=O)c1cc(O)c2cc(NC(=O)NCCCCCCCNC(=N)NC[C@H]3O[C@@H](n4cnc5c(N)ncnc54)[C@H](O)[C@@H]3O)ccc2c1 | – | – | –
Impermeable | 0.25 10^6/Ms | COC(=O)c1cc(O)c2cc(NC(=O)NCCCCNC(=N)NCCC[C@H]3O[C@@H](n4cnc5c(N)ncnc54)[C@H](O)[C@@H]3O)ccc2c1 | Non-Toxic | 80 | –
